Measured values: ChEMBL document CHEMBL1649578, “Biofilm formation and effect of caspofungin on biofilm structure of Candida species bloodstream isolates” (2009)
In brackets after ≈: the same amount, converted by molar mass. Activity calls are given as the source filed them. No cut-off for these calls is given here.

Assays:
[1] = system: Candida tropicalis; experiment: Antifungal activity against Candida tropicalis isolate CT8 biofilm assessed as viable fungal count per cm2 of silicone disk at 16 ug/ml after 48 hrs […]; format: functional
Summary of the method: (§1)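 Biofilms grown on serum-preconditioned silicone disks in RPMI 1640 for 24 h, PBS-washed, then exposed 48 h at 35°C on a rocker to caspofungin doubling dilutions spanning 0.25–128 μg/ml. Disks washed and sonicated/vortexed in PBS to release cells. Suspensions diluted in Butterfield buffer and plated on Sabouraud dextrose agar. Viable counts from three disks averaged as CFU/cm2.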

[2] = system: Candida parapsilosis; experiment: Antifungal activity against Candida parapsilosis isolate CP1 biofilm assessed as viable fungal count per cm2 of silicone disk at 1 ug/ml after 48 hrs […]; format: functional; summary of the method: as §1
[3] = system: Candida parapsilosis; experiment: Antifungal activity against Candida parapsilosis isolate CP1 biofilm assessed as viable fungal count per cm2 of silicone disk at 32 ug/ml after 48 hrs […]; format: functional; summary of the method: as §1
[4] = system: Candida albicans; experiment: Antifungal activity against Candida albicans isolate CA4 biofilm assessed as appearance of collapsed blastospore at 1 ug/ml after 48 hrs by scanning electron microscopy; format: functional, organism-based
Summary of the method: (§2)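 Silicone disks preconditioned 24 h at 37°C in heat-inactivated human serum, seeded with 1 × 10^6 CFU/ml in MOPS-buffered RPMI 1640 (pH 7.0), 1.5 h attachment at 37°C with shaking, then grown 24 h. Washed biofilms exposed to 1.0, 16 or 128 μg/ml caspofungin in RPMI 1640, 48 h at 35°C on a rocker. Untreated controls in RPMI only. Fixed in 5% glutaraldehyde/cacodylate (pH 6.2), ethanol-dehydrated, HMDS air-dried, examined by SEM. Run in triplicate.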

[5] = system: Candida parapsilosis; experiment: Antifungal activity against Candida parapsilosis isolate CP1 biofilm assessed as viable fungal count per cm2 of silicone disk at 64 ug/ml after 48 hrs […]; format: functional; summary of the method: as §1
[6] = system: Candida tropicalis; experiment: Antifungal activity against Candida tropicalis isolate CT8 biofilm assessed as viable fungal count per cm2 of silicone disk at 8 ug/ml after 48 hrs […]; format: functional; summary of the method: as §1
[7] = system: Candida parapsilosis; experiment: Antifungal activity against Candida parapsilosis isolate CP1 biofilm assessed as viable fungal count per cm2 of silicone disk at 8 ug/ml after 48 hrs […]; format: functional; summary of the method: as §1
[8] = system: Candida parapsilosis; experiment: Antifungal activity against Candida parapsilosis isolate CP1 biofilm assessed as change in cellular morphology at 16 ug/ml after 48 hrs by scanning electron microscopy; format: functional, organism-based; summary of the method: as §2
[9] = system: Candida albicans; experiment: Antifungal activity against Candida albicans isolate CA4 biofilm assessed as viable fungal count per cm2 of silicone disk at 64 ug/ml after 48 hrs […]; format: functional; summary of the method: as §1
[10] = system: Candida tropicalis; experiment: Antifungal activity against Candida tropicalis isolate CT8 biofilm assessed as viable fungal count per cm2 of silicone disk at 128 ug/ml after 48 hrs […]; format: functional; summary of the method: as §1
[11] = system: Candida parapsilosis; experiment: Antifungal activity against Candida parapsilosis isolate CP1 biofilm assessed as viable fungal count per cm2 of silicone disk at 2 ug/ml after 48 hrs […]; format: functional; summary of the method: as §1
[12] = system: Candida parapsilosis; experiment: Antifungal activity against Candida parapsilosis isolate CP1 biofilm after 48 hrs by XTT assay; format: functional; settings: Lodderomyces parapsilosis, isolate CP1, 48 h
Summary of the method: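 Biofilms on serum-preconditioned silicone disks in MOPS-buffered RPMI 1640 (pH 7.0), grown 24 h, PBS-washed, then challenged 48 h at 35°C on a rocker with ten doubling caspofungin dilutions, 0.25–128 μg/ml. Metabolic activity read by XTT-menadione reduction, 2 h at 37°C, A490. SMIC taken as the concentration giving 50% reduction in metabolic activity versus drug-free control. Triplicate.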

[13] = system: Candida parapsilosis; experiment: Antifungal activity against Candida parapsilosis isolate CP1 biofilm assessed as change in cellular morphology at 1 ug/ml after 48 hrs by scanning electron microscopy; format: functional, organism-based; summary of the method: as §2
[14] = system: Candida tropicalis; experiment: Antifungal activity against Candida tropicalis isolate CT8 biofilm assessed as change in cellular morphology at 128 ug/ml after 48 hrs by scanning electron microscopy; format: functional, organism-based; summary of the method: as §2
[15] = system: Candida tropicalis; experiment: Antifungal activity against Candida tropicalis isolate CT8 biofilm assessed as viable fungal count per cm2 of silicone disk at 0.5 ug/ml after 48 hrs […]; format: functional; summary of the method: as §1
[16] = system: Candida tropicalis; experiment: Antifungal activity against Candida tropicalis isolate CT8 biofilm assessed as viable fungal count per cm2 of silicone disk at 1 ug/ml after 48 hrs […]; format: functional; summary of the method: as §1
[17] = system: Candida tropicalis; experiment: Ratio of SMIC for Candida tropicalis isolate CT8 biofilm to MIC for Candida tropicalis isolate CT8 planktonic cells; format: functional
[18] = system: Candida albicans; experiment: Antifungal activity against Candida albicans isolate CA4 biofilm assessed as viable fungal count per cm2 of silicone disk at 32 ug/ml after 48 hrs […]; format: functional; summary of the method: as §1
[19] = system: Candida albicans; experiment: Antifungal activity against Candida albicans isolate CA4 biofilm assessed as viable fungal count per cm2 of silicone disk at 8 ug/ml after 48 hrs […]; format: functional; summary of the method: as §1
[20] = system: Candida tropicalis; experiment: Antifungal activity against Candida tropicalis isolate CT8 biofilm assessed as appearance of collapsed cell wall at 1 ug/ml after 48 hrs by scanning electron microscopy; format: functional, organism-based; summary of the method: as §2
[21] = system: Candida tropicalis; experiment: Antifungal activity against Candida tropicalis isolate CT8 biofilm assessed as viable fungal count per cm2 of silicone disk at 64 ug/ml after 48 hrs […]; format: functional; summary of the method: as §1
[22] = system: Candida albicans; experiment: Antifungal activity against Candida albicans isolate CA4 biofilm assessed as viable fungal count per cm2 of silicone disk at 16 ug/ml after 48 hrs […]; format: functional; summary of the method: as §1
[23] = system: Candida albicans; experiment: Antifungal activity against Candida albicans isolate CA4 biofilm assessed as viable fungal count per cm2 of silicone disk at 128 ug/ml after 48 hrs […]; format: functional; summary of the method: as §1
[24] = system: Candida parapsilosis; experiment: Antifungal activity against Candida parapsilosis isolate CP1 biofilm assessed as viable fungal count per cm2 of silicone disk at 0.5 ug/ml after 48 hrs […]; format: functional; summary of the method: as §1

Structure (SMILES): CC[C@H](C)C[C@H](C)CCCCCCCCC(=O)N[C@H]1C[C@@H](O)[C@@H](NCCN)NC(=O)[C@@H]2[C@@H](O)CCN2C(=O)[C@H]([C@H](O)CCN)NC(=O)[C@H]([C@H](O)[C@@H](O)c2ccc(O)cc2)NC(=O)[C@@H]2C[C@@H](O)CN2C(=O)[C@H]([C@@H](C)O)NC1=O [CASPOFUNGIN]
- log10cfu [1]: 5.7
- log10cfu [2]: 0
- log10cfu [3]: 4.2
- Activity [4]: Active
- log10cfu [5]: 3.6
- log10cfu [6]: 5.7
- log10cfu [7]: 5.2
- Activity [8]: Active
- log10cfu [9]: 4.6
- log10cfu [10]: 3.3
- log10cfu [11]: 0
- MIC [12]: 4 µg/mL (≈ 3.66 µM)
- Activity [13]: inactive
- Activity [14]: inactive
- log10cfu [15]: 6.2
- log10cfu [16]: 5.7
- Ratio [17]: 16
- log10cfu [18]: 5.6
- log10cfu [19]: 5.6
- Activity [20]: Active
- log10cfu [21]: 5
- log10cfu [22]: 6.2
- log10cfu [23]: 3.5
- log10cfu [24]: 0
